Data: ChEMBL document CHEMBL2424538, “Synthesis, resolution, and biological evaluation of atropisomeric (aR)- and (aS)-16-methyllamellarins N: unique effects of the axial chirality on the selectivity of protein kinases inhibition” (J Med Chem, 2013)
Activity calls are given as the source filed them. No cut-off for these calls is given here.

Assays:
[1] = biological target: Glycogen synthase kinase-3 (Sus scrofa, UniProt B2LUN4+I6LNT8); experiment: Inhibition of porcine brain GSK-3alpha/beta using GS-1 peptide and [gamma-33P]ATP as substrate after 30 mins
In short: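 GSK-3α/β purified on immobilized axin, diluted 1/100 in 1 mg/mL BSA with 10 mM DTT. Substrate GS-1 phosphopeptide (5 μL of 4 μM), buffer A pH 7.5, 15 μM [γ-33P]ATP, 30 min at 30 °C. Radioactivity on P81 paper counted; blank subtracted; results as % of activity without inhibitor.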

[2] = tested on: HeLa; experiment: Cytotoxicity against human HeLa cells after 72 hrs by colony formation assay; format: functional, cell-based
In short: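 HeLa cells, 100−150 per well, cultured 72 h at 37 °C under 5% CO2 with varying compound concentrations in MEM with 10% fetal calf serum plus penicillin/streptomycin. Colonies (clusters of ≥40 cells) counted after methylene blue staining. Duplicates, at least four concentrations; IC50 by least-squares fit to logarithm-probit analysis.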

[3] = Cytotoxicity against human SH-SY5Y cells after 72 hrs by MTS assay; format: functional, cell-based
In short: (§1)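 Neuroblastoma cells grown in DMEM with 2 mM L-glutamine, antibiotics and 10% FCS; viability read by MTS reduction. Triplicate assays, values within 10%. IC50 estimated graphically from dose−response curves of at least six inhibitor concentrations.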

[4] = biological target: Dual specificity tyrosine-phosphorylation-regulated kinase 1A (Homo sapiens, UniProt Q13627); experiment: Inhibition of human recombinant DYRK1A expressed in Escherichia coli using [gamma-33P]ATP after 30 mins
In short: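 Enzyme (DYRK1A GST fusion purified on glutathione-agarose) assayed like CDK1/cyclin B: buffer C, 1 mg/mL histone H1, 15 μM [γ-33P]ATP, 30 min at 30 °C, P81 filter capture, scintillation counting, % of activity without inhibitor.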

[5] = tested on: IMR-32; experiment: Cytotoxicity against human IMR32 cells after 72 hrs by MTS assay; format: functional, cell-based; settings: IMR-32, 72 h; in short: as §1
[6] = Inhibition of porcine brain CK1delta/epsilon using CKS peptide and [gamma-33P]ATP as substrate after 30 mins; design: species or system Sus scrofa
In short: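 CK1δ/ε affinity-purified on immobilized axin fragment. Reaction captured on P81 phosphocellulose, washed in 1% phosphoric acid, scintillation counted; blanks subtracted; activity as % of no-inhibitor control, DMSO controls.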

[7] = species: Bos taurus; experiment: Inhibition of calf thymus DNA topoisomerase 1-mediated relaxation of supercoiled pBR322 plasmid DNA at 50 uM 30 mins by ethidium bromide staining
[8] = Inhibition of M-phase starfish oocytes CDK1/cyclin B using [gamma-33P]ATP after 30 mins; design: species or system Marthasterias glacialis; settings: oocyte
In short: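 CDK1/cyclin B extracted from oocytes in homogenization buffer, affinity-purified on p9CKShs1-Sepharose and eluted with free p9CKShs1. Activity measured in buffer C with 1 mg/mL histone H1 and 15 μM [γ-33P]ATP, 30 min at 30 °C. Read-out: 33P captured on P81 phosphocellulose by scintillation counting; blank subtracted; activity as % of uninhibited control; DMSO controls.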

SMILES | IC50 [1] [nM] | IC50 [2] [nM] | IC50 [3] [nM] | IC50 [4] [nM] | IC50 [5] [nM] | IC50 [6] [nM] | inhibition [7] | IC50 [8] [nM]
COc1ccc(-c2c3c4cc(OC)c(O)cc4oc(=O)c3n3ccc4cc(O)c(OC)cc4c23)cc1O | 5 | 32 | 40 | 35 | 19 | > 10000 | Active | 70
COc1cc(-c2c3c4cc(OC)c(O)cc4oc(=O)c3n3ccc4cc(O)c(OC)cc4c23)ccc1O |  |  |  |  |  |  | Active | 
CC[C@@]1(O)C(=O)OCc2c1cc1n(c2=O)Cc2cc3ccccc3nc2-1 |  |  |  |  |  |  | Active | 
